Test results published in ChEMBL document CHEMBL5108069, “Selective C9orf72 G-Quadruplex-Binding Small Molecules Ameliorate Pathological Signatures of ALS/FTD Models” (J Med Chem, 2022).
Calls of active or inactive are those of the source. The calls are words filed in the database; no cut-off is given here.

Columns and labels:
[1] = test system: Quadruplex DNA; assay: Binding affinity to C9orf72 (G4C2)2 G4 quadruplex RNA (unknown origin) assessed as compound-DNA complex formation at pH 6 in 25 degree C by circular dichroism spectroscopy; assay type: nucleic-acid assay
Method in brief: (§1)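 G4 at 15 μM mixed with compound at 1:10 molar ratio, pH 6 or pH 7. CD spectra recorded at 25 °C in a 1 mm quartz cuvette as the mean of three scans, buffer subtracted.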

[2] = test system: HEK-293T; assay: Cytotoxicity in human HEK293T cells assessed as reduction in cell viability upto 10 ug/ml incubated for 24 hrs by MTT assay; assay type: toxicity, cell-based; details: dose < 10 µg/ml
Method in brief: (§2)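 HEK293T cells seeded at 5 × 10^3 per well, grown 24 h in DMEM with 10% FBS. Compounds in DMSO added at 0.1, 1 and 10 μg/mL for 24 h. MTT (5 mg/mL stock) added for 4 h at 37 °C, formazan dissolved in DMSO, absorbance read at 570 nm. n = 4 culture batches.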

[3] = molecular target: Quadruplex DNA; assay: Binding affinity to 3'-FAM labeled C9orf72 (G4C2)4 G4 quadruplex DNA (unknown origin) assessed as decrease in fluorescence intensity by fluorescence intensity assay; assay type: nucleic-acid assay
Method in brief: (§3)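 3'-FAM-labelled DNA (G4C2)4 G4 or RNA (G4C2)2 G4 annealed at 98 °C for 10 min in 10 mM K+ buffer (8 mM KCl, 2 mM KH2PO4, pH 6.8), 1 μM final, slowly cooled. Compound titrated 0.1–10 mM in same buffer at room temperature. Fluorescence read at ex/em 470/520 nm. KD from nonlinear one-site specific binding fit with Hill slope.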

[4] = test system: Erythrocyte; assay: Hemolytic activity in rabbit RBC assessed as hemolysis at 1000 ug/ml incubated for 1 hr by microtiter plate method; assay type: toxicity, cell-based, Oryctolagus cuniculus; details: dose 1000 µg/ml
Method in brief: (§4)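 Fresh rabbit red cells washed in PBS and used as a 2% suspension. Compounds diluted in PBS to final 250, 500 and 1000 μg/mL, mixed with an equal volume of cells, incubated 1 h at 37 °C. After centrifugation, supernatant absorbance read at 570 nm. Controls: 10% Triton X-100 (positive), 1% DMSO in PBS (negative). n = 3 preparations.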

[5] = test system: Quadruplex DNA; assay: Binding affinity to C9orf72 (G4C2)2 G4 quadruplex RNA (unknown origin) assessed as compound-DNA complex formation at pH 7 in 25 degree C by circular dichroism spectroscopy; assay type: nucleic-acid assay; method in brief: as §1
[6] = test system: Quadruplex DNA; assay: Binding affinity to C9orf72 (G4C2)4 G4 quadruplex DNA (unknown origin) assessed as compound-DNA complex formation at pH 7 in 25 degree C by circular dichroism spectroscopy; assay type: nucleic-acid assay; method in brief: as §1
[7] = Inhibition of locomotor deficit in OK371-GAL4-(G4C2)29 Drosophila expressing (G4C2)29 in motor neuron C9orf72 ALS/FTD model assessed as reduction in flies staying at the bottom of flask at 100 uM, po during larval stage by climbing assay relative to control (Rvb= 18.25%); assay type: functional; design: scale not given: the % may be the effect or the level left
Method in brief: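 Compound at 100 μM in solid food, DMSO vehicle, given from parental cross until F1 eclosion, then regular food. Climbing test on 7-day-old adults: percentage of flies remaining below 2 cm of the tube at 25 s. n = 8 experimental batches.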

[8] = test system: Quadruplex DNA; assay: Binding affinity to C9orf72 (G4C2)4 G4 quadruplex DNA (unknown origin) assessed as compound-DNA complex formation at pH 6 in 25 degree C by circular dichroism spectroscopy; assay type: nucleic-acid assay; method in brief: as §1
[9] = test system: N2a; assay: Neuroprotective activity in mouse Neuro2a cells transfected DNA (G4C2)29 C9orf 72 ALS/FTD cell model assessed as reduction in G4C2 RNA foci at 1 ug/ml incubated for 2 days by DAPI staining based immunofluorescence analysis; assay type: functional; details: dose 1.0 µg/ml, time 2.0 day
Method in brief: (§5)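 Neuro2a cells on coverslips transfected with a pHR-Tre3G-29xGGGGCC-12xMS2 plasmid, then treated with compound at 1 μg/mL for 2 days. Fixed in 4% PFA and permeabilised. Hybridised 3 h at 46 °C with Cy3-labelled G4C2-target and Cy5-labelled CAGG probes, co-stained for hnRNP H, DAPI counterstain. Foci per cell counted by confocal microscopy; n = 17–25 coverslips from three batches.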

[10] = test system: Drosophila; assay: Inhibition of eye degeneration in GMR-GAL4-(G4C2)29 Drosophila expressing (G4C2)29 in eyes C9orf72 ALS/FTD model assessed as reflective eyes at 100 uM, po incubated 7 day by stereomicroscopy; assay type: functional, organism-based
Method in brief: (§6)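 Parent flies crossed on solid food containing compound at 100 μM, DMSO vehicle. F1 larvae fed continuously until eclosion, then moved to compound-free food. Eyes of day-7 adults imaged by CCD camera on a stereomicroscope, with SEM of heads. Affected and total eye area measured to give degeneration ratio. n = 7–18 flies.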

[11] = test system: Quadruplex DNA; assay: Binding affinity to C9orf72 (G4C2)4 G4 quadruplex DNA (unknown origin) assessed as change in chemical shift by one-dimensional 1H-NMR analysis; assay type: nucleic-acid assay
Method in brief: (§7)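 Oligos (100 μM) annealed at 95 °C for 15 min, cooled slowly overnight in 70 mM KCl, 20 mM potassium phosphate, pH 7.0. NMR samples held 0.1 mM DNA or RNA. Compounds from ~50 mM DMSO-d6 stocks, titrated at G4:compound ratios 1:1 to 1:10 (RNA 1:3, 1:5, 1:10). Imino-region 1D 1H spectra at 25 °C; further spectra at pH 6 and 7, at 25, 35 and 45 °C.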

[12] = test system: N2a; assay: Neuroprotective activity in mouse Neuro2a cells transfected DNA (G4C2)29 C9orf 72 ALS/FTD cell model assessed as CAGG RNA foci abundance at 1 ug/ml incubated for 2 days by DAPI staining based immunofluorescence analysis; assay type: functional; details: dose 1.0 µg/ml, time 2.0 day; method in brief: as §5
[13] = Permeability of compound in PBS buffer at 500 uM incubated for 18 hrs by PAMPA assay; assay type: ADME
Method in brief: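 PAMPA: donor membrane coated with 4% lecithin in dodecane. 500 μM compound added to duplicate donor wells over PBS acceptor wells, incubated 18 h at 37 °C. Acceptor solution scanned 200–500 nm to find peak absorbance, referenced to equilibrium standards and a DMSO/PBS blank. n = 5.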

[14] = test system: Quadruplex DNA; assay: Stabilization of C9orf72 (G4C2)4 G4 quadruplex DNA (unknown origin) assessed as thermal stability by measuring melting temperature at pH 7 by circular dichroism spectroscopy; assay type: nucleic-acid assay
Method in brief: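 G4 at 15 μM with compound at 1:10 molar ratio, pH 7. CD signal followed from 25 to 95 °C at 1 °C/min at one wavelength (290 nm for DNA G4). Absorbance normalised as (Abst − min)/(max − min), then fitted to a Boltzmann sigmoid.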

[15] = test system: Quadruplex DNA; assay: Binding affinity to C9orf72 (G4C2)4 G4 quadruplex DNA (unknown origin) assessed as change in chemical shift at pH 6 in 25 to 45 degree C by one-dimensional 1H-NMR analysis; assay type: nucleic-acid assay; method in brief: as §7
[16] = test system: N2a; assay: Neuroprotective activity in mouse Neuro2a cells transfected DNA (G4C2)29 C9orf 72 ALS/FTD cell model assessed as increase in cell viability at 1 ug/ml by DAPI staining based immunofluorescence analysis; assay type: functional; details: dose 1.0 µg/ml
[17] = test system: Drosophila; assay: Inhibition of eye degeneration in GMR-GAL4-(G4C2)29 Drosophila expressing (G4C2)29 in eyes C9orf72 ALS/FTD model assessed as smoothening of eyes at 100 uM, po incubated 7 day by stereomicroscopy; assay type: functional, organism-based; method in brief: as §6
[18] = test system: Quadruplex DNA; assay: Binding affinity to C9orf72 (G4C2)4 G4 quadruplex DNA (unknown origin) assessed as change in chemical shift at pH 7 in 25 to 45 degree C by one-dimensional 1H-NMR analysis; assay type: nucleic-acid assay; method in brief: as §7
[19] = test system: HT-22; assay: Neuroprotective activity in retinoic acid and cAMP differentiated mouse HT-22 cells assessed as decrease in glutamate induced cellular ROS level incubated for 1 hrs by DCFH-DA based […]; assay type: functional, cell-based; details: DDE = dose-dependent effect
Method in brief: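 HT22 cells differentiated for 48 h with 10 μM retinoic acid and 500 μM cAMP in DMEM with 0.5% FBS. 5 mM L-glutamate given for 24 h, then 10 μM DCFH-DA loaded for 30 min at 37 °C and washed off. Compounds at 2 μg/mL added for 1 h; Rosup served as positive control. DCF read at 488/525 nm on a plate reader. n = 18–42 wells from three batches.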

[20] = test system: Drosophila; assay: Inhibition of eye degeneration in GMR-GAL4-(G4C2)29 Drosophila expressing (G4C2)29 in eyes C9orf72 ALS/FTD model assessed as reduction in rough-eye phenotype at 100 uM, po incubated 7 day by stereomicroscopy; assay type: functional, organism-based; method in brief: as §6
[21] = test system: Quadruplex DNA; assay: Binding affinity to C9orf72 (G4C2)2 G4 quadruplex RNA (unknown origin) assessed as change in chemical shift by one-dimensional 1H-NMR analysis; assay type: nucleic-acid assay; method in brief: as §7
[22] = molecular target: Quadruplex DNA; assay: Binding affinity to 3'-FAM labeled C9orf72 (G4C2)2 G4 quadruplex RNA (unknown origin) assessed as decrease in fluorescence intensity by fluorescence intensity assay; assay type: nucleic-acid assay; method in brief: as §3
[23] = test system: Quadruplex DNA; assay: Binding affinity to C9orf72 (G4C2)2 G4 quadruplex DNA (unknown origin) assessed as change in chemical shift by one-dimensional 1H-NMR analysis; assay type: nucleic-acid assay
Method in brief: (§8)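 Oligonucleotide annealed at 100 μM by heating to 95 °C for 15 min, then cooled slowly to room temperature overnight in 70 mM KCl, 20 mM potassium phosphate, pH 7.0. NMR samples held 0.1 mM G4 in the same buffer. Compound stocks were about 50 mM in DMSO-d6. Titrated into G4; imino-region 1D 1H spectra recorded at 25 °C and compared with G4-only and DMSO control spectra.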

[24] = test system: Quadruplex DNA; assay: Binding affinity to human telomeric htel21-T18 (d[(GGGTTA)2GGGTTTGGG]) G4 quadruplex DNA assessed as change in chemical shift by one-dimensional 1H-NMR analysis; assay type: nucleic-acid assay; method in brief: as §8
[25] = test system: HEK-293T; assay: Cytotoxicity in human HEK293T cells assessed as reduction in cell viability upto 0.1 ug/ml incubated for 24 hrs by MTT assay; assay type: toxicity, cell-based; details: dose < 0.1 µg/ml; method in brief: as §2
[26] = test system: Erythrocyte; assay: Hemolytic activity in rabbit RBC assessed as hemolysis at 250 to 1000 ug/ml incubated for 1 hr by microtiter plate method; assay type: toxicity, cell-based, Oryctolagus cuniculus; details: DDE = dose-dependent effect, dose 250-1000 µg/ml; method in brief: as §4

| SMILES | Activity [1] | Activity [2] | Kd [3] [µM] | Activity [4] | Activity [5] | Activity [6] | Activity [7] [%] | Activity [8] | Activity [9] | Activity [10] | Activity [11] | permeability [13] | Activity [14] | Activity [15] | Activity [16] | Activity [17] | Activity [18] | Activity [19] | Activity [20] | Activity [21] | also measured |
| --- | --- | --- | --- | --- | --- | --- | --- | --- | --- | --- | --- | --- | --- | --- | --- | --- | --- | --- | --- | --- | --- |
| CC(=O)Cc1cc2c(c(O)c1C(=O)O)-c1c(c(O)c3oc4c(O[C@@H]5O[C@H](C(=O)O)[C@@H](O)[C@H](O)[C@H]5O)cccc4c(=O)c3c1O)CC2 | Active | Non-Toxic | 2800 | Non-Toxic | Active | Active | 10.625 | Active | Active | Active | Active | Permeable | Active | Active | Active | Active | Active | Dde | Active | – | Activity [12]: Active |
| CC(=O)Cc1cc2c(c(O)c1C(=O)O)-c1c(c(O)c3oc4c(O[C@@H]5OC(C(=O)O)=C[C@H](O)[C@H]5O)cccc4c(=O)c3c1O)CC2 | Active | Non-Toxic | 2200 | Non-Toxic | Active | Active | 5.125 | Active | Active | Active | Active | Permeable | Active | Active | Active | Active | Active | Dde | Active | Active | Kd [22]: 3000 µM |
| CC12CC3CC(C)(C1)CC(N)(C3)C2 [MEMANTINE] | – | – | – | – | – | – | – | – | – | – | – | Permeable | – | – | – | – | – | – | – | – | – |
| N=C(N)c1ccc(-c2ccc(-c3ccc(-c4ccc(C(=N)N)cn4)o3)o2)nc1 | – | – | – | – | – | – | – | – | – | – | Active | Impermeable | – | – | – | – | – | – | – | Active | Activity [23]: Active; Activity [24]: Active |
| COc1c2c(c(O)c3c(=O)c4cccc(O[C@@H]5OC(C(=O)O)=C[C@H](O)[C@H]5O)c4oc13)-c1c(cc(CC(C)=O)c(C(=O)O)c1O)CC2 | Active | – | 3000 | – | Active | Active | – | Active | – | – | Active | Permeable | Active | Active | – | – | Active | Dde | – | – | Activity [25]: Toxic; Activity [26]: Dde |
